Results pooled from the literature.
Each line is one published result; the experiments were not run side by side.
Target: Activin receptor type-1B (ACVR1B, Homo sapiens, UniProt P36896)
Residues used in one study (P36896 24-505): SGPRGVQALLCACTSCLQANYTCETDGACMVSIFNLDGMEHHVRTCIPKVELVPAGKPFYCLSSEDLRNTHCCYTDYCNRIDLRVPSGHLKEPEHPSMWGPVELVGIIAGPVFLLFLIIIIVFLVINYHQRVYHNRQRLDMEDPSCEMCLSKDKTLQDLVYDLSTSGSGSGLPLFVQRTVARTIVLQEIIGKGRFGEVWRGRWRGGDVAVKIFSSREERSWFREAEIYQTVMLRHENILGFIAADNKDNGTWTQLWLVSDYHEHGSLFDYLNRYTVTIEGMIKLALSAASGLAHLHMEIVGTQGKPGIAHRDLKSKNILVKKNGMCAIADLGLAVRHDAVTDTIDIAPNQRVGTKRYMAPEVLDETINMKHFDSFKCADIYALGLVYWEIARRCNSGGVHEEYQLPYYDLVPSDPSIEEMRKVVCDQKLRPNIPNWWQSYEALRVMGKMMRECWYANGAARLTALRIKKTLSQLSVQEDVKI

With `FC(F)(F)Oc1cccc(-c2cnc3ccc(-c4ccncc4)nn23)c1` the remaining binding was 85% (cell-free assay; competition with immobilised ligand; 5 µM).
`Nc1ncc2c(n1)-c1c([nH]c3ccc(C#CC4CC4)cc13)CCCC2` gave a remaining binding of 89% (binding; competition with immobilised ligand; 1 µM).
With `N[C@@H]1CCN(c2nccc(-c3cnn4ncccc34)n2)C1` the remaining binding was 100% (binding; 1 µM).
With `O=C(NCCCN1CCOCC1)c1ccc(Nc2ncc(Cl)c(-c3ccc(Cl)s3)n2)cc1` the remaining binding was 59% (binding; competition with immobilised ligand; 1 µM).
With `C[C@@H]1CCN(c2nccc(-c3cnn4ncccc34)n2)C1` the remaining binding was 76% (binding; 1 µM).
The remaining binding of `COc1ncc2cc3ccccc3nc2c1C#N` is reported as 88% (cell-free assay; competition with immobilised ligand; 5 µM).
The remaining binding of `O=C(c1ccc(Nc2ncc(Cl)c(-c3cc4ccccc4s3)n2)cc1)N1CCC(N2CCCC2)CC1` is reported as 48% (binding; competition with immobilised ligand; 1 µM).
`CN(c1nccc(-c2cnn3ncccc23)n1)C1CC1` gave a remaining binding of 100% (binding; 1 µM).
`O=C(NS(=O)(=O)c1ccc(NCC2CCOCC2)c([N+](=O)[O-])c1)c1ccc(N2CCN(Cc3ccc(C(F)(F)F)cc3-c3ccc(Cl)cc3)CC2)cc1Oc1cnc2[nH]ccc2c1` has a remaining binding of 59% (cell-free assay; competition with immobilised ligand; 1 µM).
`CN(CCCC(F)(F)F)c1nccc(-c2cnn3ncccc23)n1` has a remaining binding of 96% (binding; 1 µM).
`CN(C)c1ncnc(-c2ccc3nc(Nc4cc(CN5CCN(C(=O)CC(F)(F)F)CC5)ccn4)[nH]c3c2)c1Cl` gave a remaining binding of 91% (cell-free assay; competition with immobilised ligand; 1 µM).
`c1cncc(-c2cccc(Nc3nccc(NC4CCCCC4)n3)c2)c1` gave a remaining binding of 75% (binding; competition with immobilised ligand; 10 µM).
For `C[C@@H]1CN(c2ccc3ncc(-c4ccc5[nH]nc(C6CC6)c5c4)n3n2)C[C@H](C)O1`, the remaining binding was 100% (binding; competition with immobilised ligand; 50 nM).
`COc1cnc(Nc2cccc(S(N)(=O)=O)c2)nc1N1CCN(c2ccccc2)CC1` gave a remaining binding of 98% (binding; competition with immobilised ligand; 1 µM).
The remaining binding of `CC(=O)C1=C(C)N(c2cccc(C(F)(F)F)c2)C(=O)N[C@@H]1c1ccc(C#N)nc1` is reported as 100% (cell-free assay; competition with immobilised ligand; 1 µM).
The remaining binding of `Cc1cnn2ncc(-c3ccnc(N(C)C)n3)c2c1` is reported as 100% (binding; 1 µM).
`O=C(NCC1CCOCC1)c1n[nH]cc1NC(=O)c1c(F)cccc1F` gave a remaining binding of 100% (binding; competition with immobilised ligand; 1 µM).
For `Cc1nc(N2CC[C@@H](O)C2)ncc1-c1cc(C(F)(F)F)cc2[nH]ncc12`, the remaining binding was 100% (cell-free assay; competition with immobilised ligand; 1 µM).
With `C=CC(=O)N1CCC(C(=O)NCC(=O)N2CCN(c3nc(-c4cnc(N)nc4C(F)F)nc(N4CCOCC4)n3)CC2)CC1` the remaining binding was 82% (binding; competition with immobilised ligand; 1 µM).
`O=C(NCc1ncc(C(F)(F)F)cc1Cl)c1ccc2c(c1)C1(CCS(=O)(=O)CC1)[C@H](C1CC1)N2S(=O)(=O)c1ccc(F)cc1` gave a remaining binding of 94% (cell-free assay; competition with immobilised ligand; 1 µM).
With `O=C(c1ccc(Nc2ncc(Cl)c(-c3ccc(Cl)s3)n2)cc1)N1CCC(N2CCCC2)CC1` the remaining binding was 58% (binding; competition with immobilised ligand; 1 µM).
`CS(=O)(=O)NCC[C@H](NC(=O)c1cncc2c1cnn2-c1ccc(F)cc1)c1ccnc(S(C)(=O)=O)c1` gave a remaining binding of 100% (cell-free assay; competition with immobilised ligand; 1 µM).
For `c1cnn2ncc(-c3ccnc(N4CCC45COC5)n3)c2c1`, the remaining binding was 82% (binding; 1 µM).
The remaining binding of `O=C(Nc1cnc(Oc2ccc(F)cc2)nc1)N1CCc2ncccc2[C@@H]1c1ccc(F)cc1` is reported as 100% (cell-free assay; competition with immobilised ligand; 1 µM).
`CCN1CCN(Cc2ccc(C(=O)Nc3ccc(C)c(Oc4ccc5c(c4)CC(=O)N5)c3)cc2C(F)(F)F)CC1` gave a remaining binding of 100% (binding; competition with immobilised ligand; 1 µM).
